Assay results reported in ChEMBL document CHEMBL4371094, “Secondary Metabolites from the Fungus Dictyosporium sp. and Their MALT1 Inhibitory Activities” (J Nat Prod, 2019).
Activity calls are given as the source filed them. The rule behind the calls is not given here.

What follows are molecules tested against T1, Mucosa-associated lymphoid tissue lymphoma translocation protein 1 (Homo sapiens) (UniProt Q9UDY8) (assay: Inhibition of full-length human GST-tagged MALT1 isoform A (824 residues) expressed in Escherichia coli at >100 uM in presence of AMC after 1 hr by fluorescence assay).
T1 sequence (whole entry): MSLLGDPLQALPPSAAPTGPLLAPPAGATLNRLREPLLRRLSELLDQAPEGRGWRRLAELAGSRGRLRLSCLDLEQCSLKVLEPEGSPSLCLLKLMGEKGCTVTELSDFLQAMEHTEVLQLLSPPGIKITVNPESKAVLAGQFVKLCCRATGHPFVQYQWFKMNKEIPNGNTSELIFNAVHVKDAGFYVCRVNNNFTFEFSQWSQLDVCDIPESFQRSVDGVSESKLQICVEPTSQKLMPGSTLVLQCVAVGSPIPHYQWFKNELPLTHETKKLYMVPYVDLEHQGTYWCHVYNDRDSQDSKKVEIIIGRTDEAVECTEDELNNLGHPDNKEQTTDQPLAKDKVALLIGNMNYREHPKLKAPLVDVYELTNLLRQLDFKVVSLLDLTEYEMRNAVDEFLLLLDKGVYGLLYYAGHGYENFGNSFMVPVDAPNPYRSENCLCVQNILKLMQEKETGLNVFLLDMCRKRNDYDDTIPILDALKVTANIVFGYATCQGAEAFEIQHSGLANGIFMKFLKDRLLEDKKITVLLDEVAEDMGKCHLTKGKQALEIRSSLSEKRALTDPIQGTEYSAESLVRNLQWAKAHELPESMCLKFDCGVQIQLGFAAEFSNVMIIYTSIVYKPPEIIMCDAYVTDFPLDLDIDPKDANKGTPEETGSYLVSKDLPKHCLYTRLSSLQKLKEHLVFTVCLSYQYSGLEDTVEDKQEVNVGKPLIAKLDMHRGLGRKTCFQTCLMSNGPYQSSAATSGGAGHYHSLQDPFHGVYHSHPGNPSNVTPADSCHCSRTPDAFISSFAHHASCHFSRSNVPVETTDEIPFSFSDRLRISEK
For `COC(=O)C1=CC(C)=COc2oc3cccc(O)c3c(=O)c21`, the inhibition was “Active”. For `COC(=O)C1=CC=COc2oc3cc(C)cc(O)c3c(=O)c21`, the inhibition was “Active”.

Each molecule was assayed against T1, Mucosa-associated lymphoid tissue lymphoma translocation protein 1 (Homo sapiens) (assay: Inhibition of full-length human GST-tagged MALT1 isoform A (824 residues) expressed in Escherichia coli at 100 uM using Ac-LRSR-MCA as substrate after 1 hr by fluorescence assay).
In the case of `COc1cc2c(c(O)c1[C@H](C)O)C(=O)CC[C@@H]2O`, the inhibition is reported as “inactive”. In the case of `CCc1c(OC)cc2c(c1O)C(=O)CC[C@@]21C[C@@H](O)C(=O)O1`, the inhibition is reported as “inactive”. `Cc1cc(CO)c2c(=O)c3c(O)cccc3oc2c1` was tested, and the inhibition was “inactive”. With `COC(=O)c1cc(C)c(O)c2oc3cccc(O)c3c(=O)c12` the inhibition was “inactive”. `COc1c(C)cc(O)c2c1[C@H](O)[C@]1(C(=O)C(CC=C(C)C)=CC[C@H]1O)C2=O` was tested, and the inhibition was “inactive”. In the case of `COC(=O)c1cccc2oc3cc(C)cc(O)c3c(=O)c12`, the inhibition is reported as “inactive”. `Cc1cc([C@@H]2C[C@H](O)C(=O)O2)c2c(=O)c3c(O)cccc3oc2c1` was tested, and the inhibition was “inactive”. In the case of `COC(=O)c1cc(O)cc2oc3cc(C)cc(O)c3c(=O)c12`, the inhibition is reported as “inactive”. `CCc1c(OC)cc2c(c1O)C(=O)CC[C@@H]2O` was tested, and the inhibition was “inactive”.

The molecules below were run against T2, Mucosa-associated lymphoid tissue lymphoma translocation protein 1 (Homo sapiens, UniProt Q9UDY8) (assay: Inhibition of full-length human GST-tagged MALT1 isoform A (824 residues) expressed in Escherichia coli using Ac-LRSR-MCA as substrate after 1 hr by fluorescence assay).
T2 sequence (Q9UDY8 whole entry): T1 sequence (whole entry)
In short: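 Recombinant MALT1-GST, 25 nM final, in buffer of 50 mM Tris HCl pH 7.5, 0.05% CHAPS, 1 mM DTT, 0.1 mM EGTA, 0.8 M sodium citrate. Started by adding 150 μM Ac-LRSR-MCA with compound (0−250 μM). 37 °C for 1 h, quenched with equal volume 0.2% SDS, AMC fluorescence read at ex 342/em 441 nm in quadruplicate. Prequenched background subtracted, normalized to vehicle control.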
In the case of `CC(C)[C@H](NC(=O)OCc1ccccc1)C(=O)N[C@@H](CCCNC(=N)N)C(=O)N1CCC[C@H]1C(=O)N[C@@H](CCCNC(=N)N)C(=O)CF`, the IC50 is reported as 0.016 µM. With `COC(=O)C1=CC(C)=COc2oc3cccc(O)c3c(=O)c21` the IC50 was 32.1 µM. In the case of `COC(=O)C1=CC=COc2oc3cc(C)cc(O)c3c(=O)c21`, the IC50 is reported as 50.9 µM.
